Numbered stars: 1 amine (or outer) side, 2 acyl side, 3 side chain; on linkers, the order of the positions; unused ones are H or OH. Bridge positions count the residues as written; N and C are the ends. Square brackets hold non-standard residues; d marks the D form. Peptide text beside a SMILES is read from it. pY = N[C@@H](Cc1ccc(OP(=O)(O)O)cc1)C(=O)O; X1 = O=C(C1(N[*:1])CCCNC1)[*:2]
Target: Growth factor receptor-bound protein 2 (Homo sapiens, UniProt P62993)
Assay: Binding affinity to GST-tagged recombinant Grb2 SH2 domain by Biacore assay
Summary of the method: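 Surface plasmon resonance (Biacore) binding to the Grb2-SH2 domain, reported as Kd. Values are means of two experiments, with standard deviation given.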

Sequence of Growth factor receptor-bound protein 2 (P62993 whole entry, the tested form may be a part): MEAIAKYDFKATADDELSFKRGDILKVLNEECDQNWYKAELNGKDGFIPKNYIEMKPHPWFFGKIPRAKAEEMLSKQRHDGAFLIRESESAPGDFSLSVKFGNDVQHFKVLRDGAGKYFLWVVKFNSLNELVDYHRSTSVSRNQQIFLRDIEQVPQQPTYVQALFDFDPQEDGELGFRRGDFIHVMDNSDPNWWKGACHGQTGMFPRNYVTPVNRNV

Compound	Kd
NC(=O)C[C@H]1NC(=O)C2(CCCCC2)NC(=O)[C@@H](Cc2ccc(OP(=O)(O)O)cc2)NC(=O)C[S@@+]([O-])C[C@H](C(N)=O)NC(=O)[C@@H](Cc2ccc3ccccc3c2)NC1=O (single isomer, unassigned)	4800 nM
CC(C)[C@@H]1NC(=O)[C@H](CC(N)=O)NC(=O)C2(CCCNC2)NC(=O)[C@H](Cc2ccc(OP(=O)(O)O)cc2)NC(=O)CSC[C@@H](C(N)=O)NC1=O (some centres not stated) ({CH2CO}-[pY][X1]NVC-NH2; thioether N-5)	359 nM

Reference: ChEMBL document CHEMBL1151863, “Discovery of thioether-bridged cyclic pentapeptides binding to Grb2-SH2 domain with high affinity” (Bioorg Med Chem Lett, 2009)
